Measurements as given in ChEMBL document CHEMBL1129555, “Arylacetamide-derived fluorescent probes: synthesis, biological evaluation, and direct fluorescent labeling of kappa opioid receptors in mouse microglial cells” (J Med Chem, 1996).

Assays:
Mus musculus = species on record: Mus musculus; assay: Percent recovery of twitch height after 30-40 washes with buffer using mouse vas deferens preparation; assay type: functional
Procedure, shortened: (§1)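 After agonist treatment, the electrically stimulated guinea pig ileum or mouse vas deferens was washed 30-40 times with buffer alone. Percent recovery of twitch height was recorded, n = 1.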

[1] = biological target: T1, Kappa-type opioid receptor (Cavia porcellus, UniProt P41144); assay: Inhibitory activity against Opioid receptor kappa 1 in electrically stimulated guinea pig longitudinal ileal muscle (GPI) preparation.
T1 sequence (P41144 whole entry): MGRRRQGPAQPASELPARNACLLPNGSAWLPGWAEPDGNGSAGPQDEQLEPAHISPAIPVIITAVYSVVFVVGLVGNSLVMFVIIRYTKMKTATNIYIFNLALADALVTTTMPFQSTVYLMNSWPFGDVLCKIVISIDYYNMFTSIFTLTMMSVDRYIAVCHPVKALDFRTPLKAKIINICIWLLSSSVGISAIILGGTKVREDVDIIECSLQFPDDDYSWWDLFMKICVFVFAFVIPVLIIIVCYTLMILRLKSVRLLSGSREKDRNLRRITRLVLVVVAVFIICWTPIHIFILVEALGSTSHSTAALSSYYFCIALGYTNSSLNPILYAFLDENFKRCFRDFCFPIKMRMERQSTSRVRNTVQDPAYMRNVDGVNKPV
Procedure, shortened: (§2)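 Electrically stimulated guinea pig longitudinal ileal muscle or mouse vas deferens preparations, run per earlier work. The read-out is inhibition of twitch, given as IC50 (nM), arithmetic mean ± SEM of at least three experiments.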

Cavia porcellus [2] = species on record: Cavia porcellus; assay: Percent recovery of twitch height after 30-40 washes with buffer using smooth guinea pig ileal muscle; assay type: functional; details: Muscle tissue; procedure, shortened: as §1
[3] = biological target: Kappa-type opioid receptor (Mus musculus, UniProt P33534); assay: Inhibitory activity against Opioid receptor kappa 1 in electrically stimulated mouse vas deferens (MVD) preparation.; procedure, shortened: as §2
Sequence of Kappa-type opioid receptor (Mus musculus, UniProt P33534) (P33534 whole entry): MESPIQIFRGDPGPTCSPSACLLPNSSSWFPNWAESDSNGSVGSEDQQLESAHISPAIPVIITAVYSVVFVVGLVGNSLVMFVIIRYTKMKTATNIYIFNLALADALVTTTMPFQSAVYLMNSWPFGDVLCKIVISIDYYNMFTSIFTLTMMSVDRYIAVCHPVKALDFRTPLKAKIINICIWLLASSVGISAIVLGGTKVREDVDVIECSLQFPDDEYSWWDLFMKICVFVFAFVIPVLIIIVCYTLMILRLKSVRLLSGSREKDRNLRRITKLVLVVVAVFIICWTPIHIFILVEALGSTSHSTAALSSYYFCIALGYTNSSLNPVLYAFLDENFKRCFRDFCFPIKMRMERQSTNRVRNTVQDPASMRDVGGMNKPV

Cavia porcellus [4] = species on record: Cavia porcellus; assay: Percent recovery after treatment with 500 nM of NTX and removal of NTX by 40 washes with buffer using smooth guinea pig ileal muscle; assay type: functional; details: Muscle tissue
Procedure, shortened: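 Agonist-treated guinea pig ileum was incubated with 500 nM naltrexone for 10 min. NTX was then removed by 40 washes with buffer, and recovery of electrically evoked twitch height was recorded as percent. n = 1.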

Mu-type opioid receptor = Mu-type opioid receptor (Cavia porcellus, UniProt P97266); assay: Binding affinity towards Opioid receptor mu 1 in guinea pig brain
Sequence of Mu-type opioid receptor (P97266 whole entry): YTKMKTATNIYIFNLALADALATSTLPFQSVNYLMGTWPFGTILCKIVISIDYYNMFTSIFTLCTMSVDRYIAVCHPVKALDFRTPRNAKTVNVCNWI
Procedure, shortened: (§3)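 Competition binding against radioligands in guinea pig brain membranes, modified from a published method. κ: 1 nM [³H]U69,593; µ: 2 nM [³H]DAMGO; δ1: 5 nM [³H]DPDPE; δ2: 2 nM [³H]DSLET. Ki values are geometric means of three experiments.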

[5] = biological target: T1, Kappa-type opioid receptor; assay: Binding affinity towards Opioid receptor kappa 1 in guinea pig brain; procedure, shortened: as §3

Row | Compound | Recovery (Mus musculus) | IC50 [1] | Recovery (Cavia porcellus [2]) | IC50 [3] | Recovery (Cavia porcellus [4]) | Ki (Mu-type opioid receptor) | Ki [5]
1 | CN(C(=O)Cc1ccc(Cl)c(Cl)c1)[C@H](CN1CCCC1)c1cccc(NC(=O)CNC(=O)C/N=C(S)/N=C2\C=CC(=C3c4ccc(O)cc4Oc4cc(O)ccc43)C(C(=O)O)=C2)c1 | 100% | 1.2 nM | 34% | 1.5 nM | 37% |  | 
2 | CN(C(=O)Cc1ccc(Cl)c(Cl)c1)[C@H](CN1CCCC1)c1cccc(NC(=O)C/N=C(S)/N=C2\C=CC(=C3c4ccc(O)cc4Oc4cc(O)ccc43)C(C(=O)O)=C2)c1 | 79% | 0.17 nM | 39% | 1.2 nM | 97% | 286 nM | 0.31 nM
3 | CN(C(=O)Cc1ccc(Cl)c(Cl)c1)[C@H](CN1CCCC1)c1cccc(NC(=O)CNC(=O)CNC(=O)CNC(=O)C/N=C(S)/N=C2\C=CC(=C3c4ccc(O)cc4Oc4cc(O)ccc43)C(C(=O)O)=C2)c1 | 100% | 0.15 nM | 44% | 6.5 nM | 131% | 631 nM | 0.91 nM
4 | CN(C(=O)Cc1ccc(Cl)c(Cl)c1)C(CN1CCCC1)c1ccc(N/C(S)=N/c2ccc(-c3c4ccc(=O)cc-4oc4cc(O)ccc34)c(C(=O)O)c2)cc1 (centres undefined) |  | 5.2 nM |  | 12.6 nM |  |  | 
5 | CN(C(=O)Cc1ccc(Cl)c(Cl)c1)[C@H](CN1CCCC1)c1cccc(N/C(S)=N/c2ccc(-c3c4ccc(=O)cc-4oc4cc(O)ccc34)c(C(=O)O)c2)c1 | 100% |  | 21% |  | 61% |  | 
6 | CN(C(=O)Cc1ccc(Cl)c(Cl)c1)[C@H](CN1CCCC1)c1cccc(NC(=S)Nc2ccc(-c3c4ccc(=O)cc-4oc4cc(O)ccc34)c(C(=O)O)c2)c1 |  | 0.37 nM |  | 1.2 nM |  |  | 
7 | CN(C(=O)Cc1ccc(Cl)c(Cl)c1)[C@H](CN1CCCC1)c1ccccc1 |  |  | 20% |  | 32% |  | 
8 | CN(C(=O)Cc1ccc(Cl)c(Cl)c1)C(CN1CCCC1)c1ccc(NC(=O)CNC(=O)CNC(=O)CNC(=O)C/N=C(S)\N=C2/C=CC(=C3c4ccc(O)cc4Oc4cc(O)ccc43)C(C(=O)O)=C2)cc1 (centres undefined) |  | 166 nM |  | 421 nM |  |  | 
9 | CN(C(=O)Cc1ccc(Cl)c(Cl)c1)C(CN1CCCC1)c1ccc(NC(=O)CNC(=O)C/N=C(S)\N=C2/C=CC(=C3c4ccc(O)cc4Oc4cc(O)ccc43)C(C(=O)O)=C2)cc1 (centres undefined) |  | 48 nM |  | 170 nM |  |  | 
10 | CN(C(=O)Cc1ccc(Cl)c(Cl)c1)C(CN1CCCC1)c1ccc(NC(=O)C/N=C(S)/N=C2\C=CC(=C3c4ccc(O)cc4Oc4cc(O)ccc43)C(C(=O)O)=C2)cc1 (centres undefined) |  | 62 nM |  | 102 nM |  |  | 
